Compound activity (PubChem BioAssay)
PP5 inh – blocks human protein phosphatase 5 activity. P53041. purified PP5c, OMFP substrate fluorescence. inhibition, % at 6.7 µM. actives 0.18% (n = 320,000);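 active = inhibition above the campaign's mean inhibition across all tested compounds plus 3 SD, cut at about 9.5% in these data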;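 also: 0% = DMSO only and 100% = 100 µM cantharidin control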
Target sequence (P53041 whole entry, looked up): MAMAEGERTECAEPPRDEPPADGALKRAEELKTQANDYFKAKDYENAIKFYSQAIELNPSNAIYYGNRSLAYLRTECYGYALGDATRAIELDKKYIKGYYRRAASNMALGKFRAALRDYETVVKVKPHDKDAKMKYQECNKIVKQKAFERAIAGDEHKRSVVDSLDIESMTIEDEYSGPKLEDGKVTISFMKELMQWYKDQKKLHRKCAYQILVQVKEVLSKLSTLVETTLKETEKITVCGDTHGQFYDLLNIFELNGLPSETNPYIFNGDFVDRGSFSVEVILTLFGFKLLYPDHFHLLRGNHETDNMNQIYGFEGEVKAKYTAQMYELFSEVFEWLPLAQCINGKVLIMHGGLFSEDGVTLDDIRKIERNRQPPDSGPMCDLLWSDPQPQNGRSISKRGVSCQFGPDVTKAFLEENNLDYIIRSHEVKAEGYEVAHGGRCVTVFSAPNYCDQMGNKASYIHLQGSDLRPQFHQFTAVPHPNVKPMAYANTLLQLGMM
CTSL1 counter – cathepsin L1 inhibition, PFM18AAP counter-screen | actives 0.49% (n = 300,000) | recombinant F. hepatica cathepsin L1, Z-Leu-Arg-MCA fluorescence | inhibition, % at 5.96 µM;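 active = inhibition above the mean of all tested compounds plus 3 SD, set per screening campaign, cut at about 17% in these data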;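 also: 0% = plate median of test compound wells and 100% = 1 µM Z-Phe-Ala-diazomethylketone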
PP1 counter – PP1-alpha (human) inhibition in PP5 counter-screen; P62136; purified PP1alpha, OMFP fluorescence; inhibition, % at 6.7 µM; actives 0.9% (n = 320,000);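 active = inhibition above the mean inhibition of all tested compounds plus 3 SD, computed separately for each screening campaign, cut at about 15% in these data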
Myeloid diff 2 – promotes myeloid progenitor differentiation; actives 1% (n = 360,000); calls only at 10 µM; ER-HoxA9 myeloid progenitors, lysozyme-GFP differentiation, flow cytometry;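 active = normalized GFP-positive differentiation at or above the plate's own cutoff, the solvent-only control mean plus 3 SD; inconclusive = no clear call, values can overlap the other calls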;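 also: cells exposed to compound for four days before flow analysis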
NadD block – blocks S. aureus nicotinate mononucleotide adenylyltransferase; inhibition, % at 20 µM; actives 0.78% (n = 360,000); AID 602399; purified NadD enzyme, colorimetric absorbance read-out; in the data active = inhibition above about 26%
HCV core dimer – blocks dimerization of HCV core protein; TR-FRET GST/Flag-core106 dimerization, 1536-well; inhibition, % at 5 µM; actives 0.33% (n = 300,000);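 active = inhibition above the mean of all tested compounds plus 3 SD, set per screening campaign, cut at about 45% in these data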
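Assay system: GST-tagged and Flag-tagged HCV core protein residues 1-106 / Times: compound-protein-antibody incubation 4 h at 22.5 °C / Signal: time-resolved FRET, ex 340 nm, em 617 and 671 nm / Evaluation: % inhibition based on acceptor/donor emission ratio / Benchmarks: wells lacking GST-core106 and wells with excess unlabelled core106 / Repeats: singlicate, one well per compound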
PP1 confirm – confirmation of human PP1 phosphatase inhibitors | actives 52% (n = 1,900) | inhibition, % at 6.7 µM | shares compounds with PP1 counter | purified PP1alpha, OMFP substrate fluorescence;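 active = mean PP1 inhibition above a set limit taken from the earlier primary screen, cut at about 15% in these data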
PP5 inh counter – PP5 phosphatase inhibition, counter-screen for PP1 inhibitors. shares compounds with PP1 counter. purified PP5c, OMFP fluorescence. inhibition, % at 6.7 µM. actives 4% (n = 1,900);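 active = mean PP5 inhibition over triplicate wells above about 9.5% taken from the earlier PP1 screen, limit read from the data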
Starred values were filed as active, the others as inactive. Only some compounds are listed: those with a hit (about 3.1% of all), similar ones and a draw of the others.

CC1=C(C(=O)Nc2ccccc2C)C2(CCCC2)C(C(N)=O)C(=O)N1 (stereo not given) was read as PP5 inh -3, CTSL1 counter -2, PP1 counter 26*, Myeloid diff 2 inactive, NadD block -3, HCV core dimer -7, PP1 confirm -5 and PP5 inh counter -6.
O=C(O)c1cc(-c2ccc(Cl)c(Cl)c2)n(-c2ccccc2)n1 was read as PP5 inh 1, CTSL1 counter -1, PP1 counter 58*, Myeloid diff 2 inactive, NadD block 1, HCV core dimer 4, PP1 confirm 52* and PP5 inh counter -5.
CCCN(CCC)C(=O)CC(c1ccccc1)c1ccc(C)cc1O (stereo not given) was read as PP5 inh 2, CTSL1 counter 3, PP1 counter 1, Myeloid diff 2 inactive, NadD block -6 and HCV core dimer 4.
For CCCN(CCC)CCCNC(=O)c1cn(-c2ccc(OC)cc2)c(=O)c2ccccc12 the results were PP5 inh 1, CTSL1 counter -2, PP1 counter 0, Myeloid diff 2 inactive, NadD block -3 and HCV core dimer 2.
Screening O=C(N/N=C/c1ccccc1[N+](=O)[O-])c1cnccn1 returned PP5 inh 1, CTSL1 counter 1, PP1 counter 0, Myeloid diff 2 inactive, NadD block 6 and HCV core dimer 3.
Screening N#Cc1c(=O)c2nc(NCCCO)ncc2n2c(=O)c3ccccc3[nH]c12 returned PP5 inh 5, CTSL1 counter 7, PP1 counter 20*, Myeloid diff 2 inactive, NadD block 9, HCV core dimer 8, PP1 confirm 17* and PP5 inh counter 1.
For O=C(O)c1cc(-c2ccc(Cl)cc2)n(-c2ccc(Cl)cc2)n1 the results were PP5 inh -1, CTSL1 counter 4, PP1 counter 43*, Myeloid diff 2 inactive, NadD block 7, HCV core dimer 9, PP1 confirm 45* and PP5 inh counter -3.
`Cc1cc(Cl)c(S(=O)(=O)N2CCN(c3ccc(F)cc3)CC2)cc1OCC(=O)NC1CCCCC1` gave PP5 inh 6, CTSL1 counter 5, PP1 counter 18*, Myeloid diff 2 inactive, NadD block 4, HCV core dimer 1, PP1 confirm 2 and PP5 inh counter -2.
Screening CC(OC(=O)c1cccc(-n2cnnn2)c1)C(=O)NC1(C#N)CCCCC1 (stereo not given) returned PP5 inh -2, PP1 counter 2, Myeloid diff 2 inactive and NadD block 1.
For CCN(C(=O)COC(=O)CCNS(=O)(=O)c1ccccc1F)c1c(N)n(Cc2ccccc2)c(=O)[nH]c1=O the results were Myeloid diff 2 inactive and NadD block 11.
For Cc1cccc(-c2nnc(NC(=O)c3ccc(N4C(=O)CCC4=O)cc3)s2)c1 the results were PP5 inh 5, CTSL1 counter 4, PP1 counter 19*, Myeloid diff 2 inactive, NadD block 5, HCV core dimer 9, PP1 confirm 12 and PP5 inh counter 0.
For CC(C)[C@H](NC(=O)Cc1ccccc1)C(=O)OCc1cc(=O)n2c(n1)sc1ccccc12 the results were PP5 inh 0, CTSL1 counter -2, PP1 counter 1, Myeloid diff 2 inactive, NadD block 4 and HCV core dimer 46.
`Cc1ccc(-n2nc(C(=O)O)cc2-c2ccc(Cl)cc2)cc1` gave PP5 inh -2, CTSL1 counter 11, PP1 counter 47*, Myeloid diff 2 inactive, NadD block -2, HCV core dimer 7, PP1 confirm 47* and PP5 inh counter 3.
For O=C(O)c1cc(-c2ccc(Cl)cc2)n(-c2ccc(F)cc2)n1 the results were PP5 inh 0, CTSL1 counter -3, PP1 counter 47*, Myeloid diff 2 inactive, NadD block -3, HCV core dimer 1, PP1 confirm 37* and PP5 inh counter -2.
For CCN(CC)C(=O)C1=C(C)N(CCCN2CCCC2=O)C(=O)C(CC(=O)NCc2cccc3ccccc23)C1 (stereo not given) the results were Myeloid diff 2 inactive and NadD block 5.
For CCCCN(C(=O)C1CCN(C(=O)c2ccccc2C)CC1)c1c(N)n(CCC)c(=O)[nH]c1=O the results were Myeloid diff 2 inactive and NadD block -5.
Screening CCC(=O)N1C(C(=O)O)CSC1c1ccc(OC)cc1 (stereo not given) returned PP5 inh -1, CTSL1 counter -4, PP1 counter 31*, Myeloid diff 2 inactive, NadD block -2, HCV core dimer -1, PP1 confirm -2 and PP5 inh counter -4.
`O=C(O)c1ccc(NC(=O)C2C3CCC(O3)C2C(=O)O)cc1` (stereo not given) gave PP5 inh 79*, CTSL1 counter 4, PP1 counter 75*, Myeloid diff 2 inactive, NadD block -5, HCV core dimer 2, PP1 confirm 31* and PP5 inh counter 37*.
CNc1cc(CSC)nc(SCc2ccc(Cl)cc2Cl)n1 was read as PP5 inh 4, CTSL1 counter -5, PP1 counter 8, Myeloid diff 2 inactive, NadD block 2 and HCV core dimer -1.
`CCCCN1C(=O)C(CC(=O)NCc2cccs2)CC(C(=O)N(C(C)C)C(C)C)=C1C` (stereo not given) gave Myeloid diff 2 inactive and NadD block 7.
For CC(C)NS(=O)(=O)c1ccc(NC(=O)C(C)OC(=O)CCC(=O)c2cccs2)cc1 (stereo not given) the results were PP5 inh 0, PP1 counter -3, Myeloid diff 2 inactive and NadD block 3.
For C#CCOCCOCCOCCNc1nc(N2CCN(C(=O)C(Cc3ccc(O)cc3)n3cc(C(N)CC(C)C)nn3)CC2)nc(N2CCN(C(=O)C(Cc3cc4ccccc4[nH]3)n3cc(C(N)C(C)CC)nn3)CC2)n1 (stereo not given) the results were PP5 inh 3, CTSL1 counter 3, PP1 counter 20*, HCV core dimer -21, PP1 confirm -24 and PP5 inh counter -4.
Screening NC(=O)C1CCN(C(=O)c2ccc(NS(=O)(=O)c3ccc(F)c(F)c3)cc2)CC1 returned PP5 inh 0, PP1 counter -1, Myeloid diff 2 inactive and NadD block -2.
Screening CCOc1ccccc1NC(=O)COC(=O)C(Cc1ccccc1)NC(=O)c1ccco1 (stereo not given) returned PP5 inh 1, PP1 counter 1, Myeloid diff 2 inactive and NadD block -4.
`O=C(CCN1C(=O)NC2(CCCC2)C1=O)Nc1ccc(Sc2ccc(Br)cc2)cc1` gave Myeloid diff 2 inactive and NadD block -5.
